Source: PubChem
Compounds with a hit are over-represented: about 2% of the library has one in this group of screens.
CHRM5 PAM = positive allosteric modulators of human muscarinic M5 receptor. P08912. AID 624038. 360,000 tested, 0.3% active. activation, % at 3 µM. CHO-K1 hM5, Fluo-8 calcium, ACh EC20 PAM; 0% = ACh EC20, 100% = ACh EC100;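 active means activation above the run cutoff, the mean activation of all test compounds plus 3 SD, cut at about 18% in these data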
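system = human M5 receptor in CHO-K1 cells | compound = one concentration, 3 µM final (nominal) | schedule = Post-acetylcholine fluorescence recording 140 s | signal = Fluo-8 calcium dye fluorescence, kinetic read | benchmarks = low control EC20 acetylcholine (0%), high control EC100 acetylcholine (100%) | repeats = singlicate, one well per test compound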
CHRM5 antagonist = antagonists of human muscarinic M5 receptor (CHRM5). inhibition, % at 3 µM. CHO-hM5 cells, Fluo-8 calcium fluorescence, ACh EC80. 360,000 tested, 0.59% active. P08912. AID 624040;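 active means inhibition above a per-plate cutoff, the mean of that plate's test compounds plus 3 SD, cut at about 27% in these data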;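 further: 0% = acetylcholine EC80 with DMSO and 100% = DMSO without agonist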
M1 PAM = potentiates human M1 receptor response to acetylcholine; P11229; CHO-K1 hM1, Fluo-8 calcium fluorescence, ACh EC20; 0% = ACh EC20, 100% = maximal ACh; activation, % at 3 µM; 360,000 tested, 0.088% active; AID 588819; in the data active means activation above about 19%, passing the limit was not always enough
Target sequence (P11229 whole entry, looked up): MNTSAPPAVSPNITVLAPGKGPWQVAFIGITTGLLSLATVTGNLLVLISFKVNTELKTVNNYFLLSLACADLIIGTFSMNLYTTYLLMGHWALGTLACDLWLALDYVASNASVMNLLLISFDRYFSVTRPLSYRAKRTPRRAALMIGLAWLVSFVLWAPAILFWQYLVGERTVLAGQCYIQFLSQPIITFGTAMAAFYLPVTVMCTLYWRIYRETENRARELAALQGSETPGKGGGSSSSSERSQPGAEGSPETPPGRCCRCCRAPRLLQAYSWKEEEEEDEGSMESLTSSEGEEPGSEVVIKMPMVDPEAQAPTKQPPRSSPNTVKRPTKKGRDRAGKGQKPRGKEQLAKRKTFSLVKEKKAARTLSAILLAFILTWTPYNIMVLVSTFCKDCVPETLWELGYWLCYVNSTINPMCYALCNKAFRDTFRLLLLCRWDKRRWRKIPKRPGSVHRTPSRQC
CHRM5 agonist = CHRM5 agonism in calcium assay | AID 624037 | activation, % at 3 µM | 360,000 tested, 0.19% active | CHO-K1 hM5 cells, Fluo-8 calcium fluorescence; 0% DMSO wells, 100% maximal acetylcholine response;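 active means activation above the run's mean over test compounds plus 3 SD, cut at about 23% in these data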;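 further: signal is peak over basal fluorescence ratio across the kinetic read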
M1 ag = activates human CHRM1 receptor; P11229; CHO-K1 hM1, Fluo-8 calcium fluorescence, agonist mode; 0% DMSO, 100% acetylcholine EC100; activation, % at 3 µM; 360,000 tested, 0.33% active; AID 588814;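 active means activation above the run's mean compound activation plus 3 SD, cut at about 16% in these data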;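 further: peak over basal fluorescence ratio within a 140 s kinetic read after compound addition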
CHRM1 antagonist = blocks human M1 muscarinic receptor; P11229; CHO-K1 hM1, Fluo-8 calcium fluorescence, ACh EC80 antagonist; inhibition, % at 3 µM; 360,000 tested, 1.3% active; AID 588852;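 active means percent inhibition above its own plate's cutoff, namely the mean of that plate's compound wells plus 3 SD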;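 further: peak over basal fluorescence ratio during 140 s after agonist addition; 0% = ACh EC80 plus DMSO and 100% = DMSO alone without agonist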
Starred values were filed as active, the others as inactive; / = no result given; ! = not active in a repeat.

SMILES | CHRM5 PAM | CHRM5 antagonist | M1 PAM | CHRM5 agonist | M1 ag | CHRM1 antagonist
Cc1ccc(S(=O)(=O)N2CCOC2CNC(=O)C(=O)NCCCN2CCOCC2)cc1 (stereo not given) | 13.6 | -12.9 | 23.5* | -5.9 | -0.7 | -28.7
CCN(CC)c1ccc(C=C2C(=O)OC3(CCCCC3)OC2=O)cc1 | -2.2 | 10.3 | 6.1 | -2.5 | -2.4 | -3.2
CC1(C)CC(NC(=O)c2ccc(-c3ccc([N+](=O)[O-])cc3)o2)CC(C)(C)N1 | 5.5 | -8.2 | 12.0 | -6.1 | -3.3 | -8.8
CCN(CC)c1ccc(C2CC(=O)NC3=C2C(=O)CC(C)(C)C3)cc1 (stereo not given) | -28.8 | 13.8 | -22.9 | -12.0 | -9.9 | 25.8*
COc1ccc(C(=O)OCC(=O)Nc2cccc(S(=O)(=O)N3CCCCCC3)c2)cc1[N+](=O)[O-] | -35.9 | 21.2 | -20.4 | 6.3 | -2.0 | 54.4*
CCCNC(=O)C1(C)CCN(C(=O)c2ccc(F)c(Cl)c2)C1 (stereo not given) | 0.8 | 1.6 | 1.6 | 0.8 | -3.8 | 2.2
CN(C(=O)c1ccc(NC(=O)Cc2ccc([N+](=O)[O-])cc2)cc1)C1CC1 | -3.9 | 18.3 | -16.4 | 21.8 | 11.2 | 26.1
O=c1c(-c2nn[nH]n2)coc2ccc(Cl)cc12 | -4.4 | 4.1 | 0.7 | 2.4 | -0.2 | 10.6
O=C1CCC[C@@H]2C[C@@]3(C[C@@H]4CCN1[C@H]24)Nc1cc(Cl)c(Cl)cc1NC3=NCc1ccccc1 | 1.6 | 8.0 | 2.7 | 1.8 | -5.1 | 5.5
CC(=O)NNC(=O)C(O)(c1ccccc1)c1ccccc1 | 0.6 | -6.4 | 2.7 | -1.4 | -2.1 | -2.8
O=C(Nc1ccc(Cl)cc1)Nc1ccccc1C(=O)NCc1ccco1 | -10.2 | 15.7 | 0.2 | -0.4 | -7.0 | -1.7
COc1ccccc1-c1sc2cc3c(cc2c1-c1ccc(OCCN2CCOCC2)cc1)OCO3 | -3.4 | -3.6 | -11.5 | 0.2 | 0.5 | 24.6*
O=[N+]([O-])c1cccc(COc2ccc(CN3CCCCC3)cc2)c1 | -17.3 | 15.1 | -31.2 | -1.8 | -7.6 | 86.7*
N#C/C(=C\c1ccc(O)c([N+](=O)[O-])c1)c1nc2ccccc2s1 | -20.5 | 30.7* | -10.3 | 13.7 | 2.4 | 18.1
COc1cccc(-c2ccc(NC(=O)C3CCCN(CCCn4nc(C)cc4C)C3)cc2)c1 (stereo not given) | -11.3 | 11.9 | -23.8 | -7.5 | -2.0 | 49.5*
COc1ccc(NS(=O)(=O)c2ccc(NC(=S)NCC3CCCO3)cc2)cc1 (stereo not given) | -8.9 | 27.0* | 1.1 | 3.3 | 4.8 | 5.7
CCSc1nc2sc3c(c2c(=O)n1C1CCCCC1)CCN(C)C3 | 1.3 | 2.9 | -6.3 | -11.7 | -5.6 | 5.3
Cc1cc(-c2ccc(C)c(S(=O)(=O)NCC3CCN(Cc4ccc(F)cc4)CC3)c2)on1 | -3.3 | 2.5 | -4.4 | -8.3 | -3.8 | -5.8
CCCCNC(=O)N(C)c1nncnc1C(=O)NC | 25.8* | -1.0 | 0.5 | -0.4 | -1.1 | -1.4
CCOCCN1CCN(C2c3ccccc3CSc3ccccc32)CC1 (stereo not given) | -29.8 | 100.3* | -26.3 | -20.2 | -7.7 | 100.2*
C[C@@H]1COC(=O)[C@H](CC(=O)OC(C)(C)C)C/C=C\C[C@H](CC(=O)N(CCO)Cc2ccccc2)C(=O)N1 | 2.7 | 15.2 | 17.7 | -5.0 | -0.4 | -5.9
CC(C)(C)n1nnnc1C(c1ccccc1)N1CCN(CCN2CCOCC2)CC1 (stereo not given) | -10.2 | 7.9 | / | -6.8 | / | /
N#C/C(=C/c1ccc(Sc2nc3ccccc3[nH]2)o1)c1cccc(Br)c1 | -8.2 | 1.5 | -10.4 | -2.5 | -2.5 | 17.3
Cc1ccnc(SCc2cc(=O)c(OC(=O)c3ccc(Br)o3)co2)n1 | 34.4* | 17.4 | 8.1 | 0.3 | 1.7 | -7.3
COC(=O)C(NC(=O)C(CC(C)C)NC(=O)C1CCC(C)CC1)C(C)C (stereo not given) | 35.6* | 36.0* | 4.7 | 2.5 | -0.6 | 3.1
COc1cc(C(=O)NC(=S)NNC(=O)c2ccc3c(c2)OCO3)cc(OC)c1OC | 6.6 | 4.7 | -1.8 | 6.8 | 16.9* | -4.3
COc1ccccc1-c1ccc(/C=C2\C=CC(=O)O2)o1 | -23.8 | 27.1* | -13.2 | 70.4* | 27.0* | 20.1
